Assay results from ChEMBL document CHEMBL1136818, “The development of new triazole based inhibitors of tumor necrosis factor-alpha (TNF-alpha) production” (Bioorg Med Chem Lett, 2003).
Where “and” joins values, the source holds several entries; their conditions need not be identical. Identical values can stand only once.

System: not listed separately
Experiment: Clearance was determined
Format: ADME, organism-based
Conditions: rat, in vivo; call rule not given here

| clearance [mL/min/kg] | SMILES |
| --- | --- |
| 36.5 | CCOCn1nnc(-c2ccc(F)cc2)c1-c1ccnc(Oc2cccc(NC(C)=O)c2)n1 |

System: not listed separately
Experiment: Oral bioavailability in the rat was determined
Format: ADME, organism-based
Conditions: in vivo

| bioavailability [%] | SMILES |
| --- | --- |
| 56 | CCOCn1nnc(-c2ccc(F)cc2)c1-c1ccnc(Oc2cccc(NC(C)=O)c2)n1 |

System: not listed separately
Experiment: Half life period was determined
Format: ADME, organism-based
Conditions: rat, in vivo

| half-life [h] | SMILES |
| --- | --- |
| 2.2 | CCOCn1nnc(-c2ccc(F)cc2)c1-c1ccnc(Oc2cccc(NC(C)=O)c2)n1 |

System: THP-1
Experiment: Inhibitory activity against TNF-alpha production using lipopolysaccharide stimulated human monocytic cells
Format: functional, cell-based
Conditions: Homo sapiens, THP-1
Outline: (§1)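 THP-1 human monocytic cells (2.0 × 10^5/well), in duplicate cultures, preincubated 15 min with or without inhibitor at various concentrations, then stimulated with LPS 2 μg/mL. TNF-α released measured by ELISA 4 h after stimulation; cell viability after the 4 h incubation checked by MTS assay. Standard deviation typically ±30% of the mean or less.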

| IC50 [nM] | SMILES |
| --- | --- |
| 189 | CCOCn1nnc(-c2ccnc(Oc3cccc(NC(C)=O)c3)n2)c1-c1ccc(F)cc1 |
| 3760 | COCCn1nc(-c2ccncc2)c(-c2ccc(F)cc2)n1 |
| 46 | CCOCn1nnc(-c2ccc(F)cc2)c1-c1ccnc(N[C@H](C)c2ccccc2)n1 |
| 12.5 | Fc1ccc(-c2[nH]nnc2-c2ccncc2)cc1 |
| 54 | CCOCn1nnc(-c2ccc(F)cc2)c1-c1ccnc(N[C@@H](C)c2ccccc2)n1 |
| > 10000 | O=C(Nc1ccccc1)n1nc(-c2ccncc2)c(-c2ccc(F)cc2)n1 |
| 4800 | COc1ccc(S(=O)(=O)n2nc(-c3ccncc3)c(-c3ccc(F)cc3)n2)cc1 |
| 557 | CCOCn1nnc(-c2ccnc(NCc3ccccc3)n2)c1-c1ccc(F)cc1 |
| 1320 | COc1ccc(-n2nc(-c3ccncc3)c(-c3ccc(F)cc3)n2)cc1 |
| 1600 | CCOCn1nnc(-c2ccnc(N[C@H](C)c3ccccc3)n2)c1-c1ccc(F)cc1 |
| 8 | CCOCn1nnc(-c2ccc(F)cc2)c1-c1ccnc(Oc2cccc(NC(C)=O)c2)n1 |
| 100 | CCOCn1nnc(-c2ccc(F)cc2)c1-c1ccnc(NCc2ccccc2)n1 |
| 74 | CCOCn1nnc(-c2ccc(F)cc2)c1-c1ccnc(Oc2ccccc2)n1 |
| 3720 | Fc1ccc(-c2nn(C(=S)Sc3ccccc3)nc2-c2ccncc2)cc1 |
| 306 | CCOCn1nnc(-c2ccnc(N[C@@H](C)c3ccccc3)n2)c1-c1ccc(F)cc1 |
| 4020 | CCOCn1nc(-c2ccc(F)cc2)c(-c2ccnc(Oc3ccccc3)n2)n1 |
| 744 | COc1ccc(-n2nc(-c3ccncc3)c(-c3ccc(F)cc3)n2)cc1OC |
| 3300 | COc1ccc(C(=O)n2nc(-c3ccncc3)c(-c3ccc(F)cc3)n2)cc1 |
| 7590 | COCn1nc(-c2ccncc2)c(-c2ccc(F)cc2)n1 |
| 1920 | CN(C(=O)n1nc(-c2ccncc2)c(-c2ccc(F)cc2)n1)c1ccccc1 |
| 3830 | CCOC(=O)n1nc(-c2ccncc2)c(-c2ccc(F)cc2)n1 |

| SMILES | IC50 [nM] |
| --- | --- |
| CCOCn1nnc(-c2ccncc2)c1-c1ccc(F)cc1 | 490 |
| C[S+]([O-])c1ccc(-c2nc(-c3ccc(F)cc3)c(-c3ccncc3)[nH]2)cc1 (centres undefined) [SB-203580] | 72 |

Same assay, conditions: thp-1

| IC50 | SMILES |
| --- | --- |
| 611 nM and 164 nM | CCOCn1nnc(-c2ccnc(Oc3ccccc3)n2)c1-c1ccc(F)cc1 |
| 490 nM | CCOCn1nc(-c2ccncc2)c(-c2ccc(F)cc2)n1 |

System: THP-1
Experiment: Inhibitory activity against TNF-alpha production using lipopolysaccharide (LPS) stimulated human monocytic cells (THP-1); NA: Not active
Format: functional, cell-based
Conditions: not given
Outline: as §1

| IC50 | SMILES |
| --- | --- |
| Not Active | CCOCn1nnc(-c2ccc(F)cc2)c1-c1ccncc1 |
